One series addresses Aurora kinase B (Homo sapiens, UniProt Q96GD4). The series is described as follows: Binding affinity to wild-type human partial length AURKB (D25 to A303 residues) expressed in mammalian expression system measured after 1 hr by Kinomescan method. A digest of the protocol:
(§1)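 KINOMEscan competition binding assay. A 321-kinase panel was first screened at 10 μM compound, and binding affinities were then determined for Aurora and PLK family members.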

The nature of series [1]: Half life in Sprague-Dawley rat at 50 mg/kg, po administered via gastric gavage by LC-MS/MS analysis. Type of series: ADME, organism-based. The note with it: in vivo.
Series [2] can be described thus: Oral bioavailability in Sprague-Dawley rat at 50 mg/kg administered via gastric gavage by LC-MS/MS analysis. It counts as ADME, organism-based. The conditions noted are these: in vivo.
For series [3], the target named is Serine/threonine-protein kinase PLK1 (Homo sapiens, UniProt P53350). The series is described as follows: Binding affinity to wild-type human partial length PLK1 (A33 to F325 residues) expressed in mammalian expression system measured after 1 hr by kinomescan method. A digest of the protocol: as §1
Serine/threonine-protein kinase PLK1, sequence (P53350 whole entry, the tested form may be a part): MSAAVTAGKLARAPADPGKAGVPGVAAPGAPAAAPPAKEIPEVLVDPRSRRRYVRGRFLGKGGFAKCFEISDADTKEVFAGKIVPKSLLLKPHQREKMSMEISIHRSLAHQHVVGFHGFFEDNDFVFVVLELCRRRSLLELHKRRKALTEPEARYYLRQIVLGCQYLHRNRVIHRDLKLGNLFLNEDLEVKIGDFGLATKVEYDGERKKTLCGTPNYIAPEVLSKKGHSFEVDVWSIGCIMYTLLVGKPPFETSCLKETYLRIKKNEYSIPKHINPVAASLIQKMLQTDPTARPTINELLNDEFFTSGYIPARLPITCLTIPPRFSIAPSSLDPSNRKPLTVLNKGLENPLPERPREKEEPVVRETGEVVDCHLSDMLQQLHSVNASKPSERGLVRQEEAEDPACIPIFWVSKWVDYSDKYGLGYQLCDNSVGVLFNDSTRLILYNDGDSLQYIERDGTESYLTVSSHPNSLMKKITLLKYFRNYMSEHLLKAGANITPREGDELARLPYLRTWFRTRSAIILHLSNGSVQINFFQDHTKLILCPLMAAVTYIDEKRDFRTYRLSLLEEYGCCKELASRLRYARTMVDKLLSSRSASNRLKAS
A short description of series [4]: Cmax in Sprague-Dawley rat at 50 mg/kg, po administered via gastric gavage by LC-MS/MS analysis. It counts as ADME, organism-based. Details: dose 50 mg/kg, route oral. The conditions noted are these: in vivo.
Series [5] relates to HCT-116. In words: Cell cycle arrest in human HCT116 cells assessed as accumulation at G2/M phase at 1 uM measured after 24 to 48 hrs by propidium iodide staining-based flow cytometry (reference value: 3.37%). It counts as functional.
For a further series, the system named is Calu-6. In words: Antiproliferative activity against human Calu6 cells measured after 48 hrs by MTT assay. The conditions noted are these: Calu-6, 48 h. It counts as functional, cell-based. A digest of the protocol: (§2)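 Cells were exposed to a range of compound concentrations for 48 h. MTT reagent was then added and absorbance read at 490 nm. Viability was normalized to vehicle control set as 100%, from n = 3 independent experiments, and IC50 was taken from the dose–response curves.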

Series [6] has as its system HCT-116. In words: Inhibition of colony formation in human HCT116 cells at 10 uM incubated for 48 hrs followed by supplemented with fresh medium every 3 days for 2 weeks by crystal violet staining-based assay. Type of series: functional, cell-based.
The subject of series [7] is HCT-116. The series is described as follows: Induction of apoptosis in human HCT116 cells assessed as apoptotic cell population at 1 uM measured after 48 hrs by Annexin V-FITC/propidium iodide staining-based flow cytometry (reference value: 5.9%). Type of series: functional.
In series [8] the test system is HCT-116. The series is described as follows: Antitumor activity against human HCT116 cells xenografted in BALB/c mouse assessed as reduction in tumor size at 10 mg/kg, iv administered every 3 days for 24 days measured at 3 days interval during compound dosing relative to control. Type of series: functional. Also noted: scale not given: the % may be the effect or the level left.

A short description of series [9]: AUC (0 to infinity) in Sprague-Dawley rat at 10 mg/kg, iv administered […] by LC-MS/MS analysis. It counts as ADME, organism-based. The note with it: in vivo. Also noted: dose 10 mg/kg, route intravenous, time infinity.
Series [10] deals with Serine/threonine-protein kinase PLK2 (Homo sapiens, UniProt Q9NYY3). In words: Binding affinity to wild-type human partial length PLK2 (H58 to F354 residues) expressed in mammalian expression system measured after 1 hr by kinomescan method. A digest of the protocol:
as §1

A short description of series [11]: Solubility of the compound in water. Type of series: physicochemical. A digest of the protocol:
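Solubility of the compound measured at 25±0.2°C, separately in water and in DMSO; reported in µg/mL.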

In series [12] the test system is HCT-116. In words: Cell cycle arrest in human HCT116 cells assessed as accumulation at G2/M phase at 5 uM measured after 24 to 48 hrs by propidium iodide staining-based flow cytometry (reference value: 3.37%). Type of series: functional.
The test system of series [13] is HCT-116. The series is described as follows: Antitumor activity against human HCT116 cells xenografted in BALB/c mouse assessed as survival rate at 10 mg/kg, iv administered every 3 days for 60 days relative to control. Type of series: functional. The note with it: HCT-116, iv.
The nature of series [14]: Lipid/water partition coefficient, log D of the compound. Type of series: physicochemical.
The test system of series [15] is HCT-116. In words: Antitumor activity against human HCT116 cells xenografted in BALB/c mouse assessed as mean survival days at 5 mg/kg, iv administered every 3 days for 60 days (reference value: 25 day). It counts as functional.
For series [16], the target named is T1, Phosphatidylinositol 4,5-bisphosphate 3-kinase catalytic subunit delta isoform (Homo sapiens, UniProt O00329).
T1 sequence (O00329 whole entry): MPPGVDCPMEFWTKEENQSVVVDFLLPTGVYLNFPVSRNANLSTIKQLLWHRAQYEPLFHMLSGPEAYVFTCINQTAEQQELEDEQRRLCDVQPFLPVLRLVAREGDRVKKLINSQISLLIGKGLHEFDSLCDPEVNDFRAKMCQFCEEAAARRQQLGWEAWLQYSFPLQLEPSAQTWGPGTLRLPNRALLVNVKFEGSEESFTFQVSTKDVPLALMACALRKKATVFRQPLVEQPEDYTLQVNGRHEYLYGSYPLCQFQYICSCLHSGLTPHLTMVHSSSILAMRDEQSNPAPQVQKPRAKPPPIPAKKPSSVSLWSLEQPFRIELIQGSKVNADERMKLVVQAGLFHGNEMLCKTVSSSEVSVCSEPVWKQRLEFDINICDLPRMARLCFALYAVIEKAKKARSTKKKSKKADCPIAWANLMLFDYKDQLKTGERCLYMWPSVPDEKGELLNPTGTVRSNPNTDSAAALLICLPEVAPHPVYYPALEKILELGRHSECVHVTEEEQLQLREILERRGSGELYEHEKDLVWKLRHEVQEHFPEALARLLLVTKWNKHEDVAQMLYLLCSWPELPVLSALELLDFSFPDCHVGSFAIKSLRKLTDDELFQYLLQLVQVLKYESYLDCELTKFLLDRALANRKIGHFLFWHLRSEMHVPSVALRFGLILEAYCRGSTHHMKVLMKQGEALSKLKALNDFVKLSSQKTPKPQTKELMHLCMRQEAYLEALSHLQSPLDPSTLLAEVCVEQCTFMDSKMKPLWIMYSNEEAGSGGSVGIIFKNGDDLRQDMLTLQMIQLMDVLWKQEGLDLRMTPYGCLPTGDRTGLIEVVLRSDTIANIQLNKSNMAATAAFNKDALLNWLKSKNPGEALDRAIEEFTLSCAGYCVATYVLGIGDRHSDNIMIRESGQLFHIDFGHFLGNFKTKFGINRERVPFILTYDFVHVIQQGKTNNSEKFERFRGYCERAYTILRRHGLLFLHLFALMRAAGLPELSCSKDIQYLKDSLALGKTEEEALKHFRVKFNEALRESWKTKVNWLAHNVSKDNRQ
The series is described as follows: Binding affinity to wild-type human partial length PIK3CD (R108 to Q1044 residues) expressed in mammalian expression system measured after 1 hr by kinomescan method. The note with it: pooled result: one value given for 15 cell lines, strains, targets or settings.

Series [17] relates to HCT-116. In words: Antiproliferative activity against human HCT116 cells measured after 48 hrs by MTT assay. Type of series: functional, cell-based. The note with it: HCT-116, 48 h. A digest of the protocol: as §2
Another series has as its system A549. The series is described as follows: Antiproliferative activity against human A549 cells measured after 48 hrs by MTT assay. The note with it: A549, 48 h. It counts as functional, cell-based. A digest of the protocol:
as §2

For series [18], the target named is Serine/threonine-protein kinase PLK3 (Homo sapiens, UniProt Q9H4B4). The series is described as follows: Binding affinity to wild-type human partial length PLK3 (A42 to L334 residues) expressed in mammalian expression system measured after 1 hr by kinomescan method. A digest of the protocol:
as §1

The species entered for a further series is Homo sapiens. In words: Inhibition of AURKA/PLK1 in human HCT116 cells assessed as increase in histone H3 Ser10 phosphorylation measured after 24 to 48 hrs by Western blot analysis. It counts as cell-based.

In brackets after ≈: the same amount, converted by molar mass. Activity calls are given as the source filed them. The calls are words filed in the database; no cut-off is given here.

Consider 1 compound from ChEMBL document CHEMBL4373706, “Discovery of Inhibitors of Aurora/PLK Targets as Anticancer Agents” (J Med Chem, 2019).

Serine/threonine-protein kinase PLK3, sequence (Q9H4B4 whole entry, the tested form may be a part): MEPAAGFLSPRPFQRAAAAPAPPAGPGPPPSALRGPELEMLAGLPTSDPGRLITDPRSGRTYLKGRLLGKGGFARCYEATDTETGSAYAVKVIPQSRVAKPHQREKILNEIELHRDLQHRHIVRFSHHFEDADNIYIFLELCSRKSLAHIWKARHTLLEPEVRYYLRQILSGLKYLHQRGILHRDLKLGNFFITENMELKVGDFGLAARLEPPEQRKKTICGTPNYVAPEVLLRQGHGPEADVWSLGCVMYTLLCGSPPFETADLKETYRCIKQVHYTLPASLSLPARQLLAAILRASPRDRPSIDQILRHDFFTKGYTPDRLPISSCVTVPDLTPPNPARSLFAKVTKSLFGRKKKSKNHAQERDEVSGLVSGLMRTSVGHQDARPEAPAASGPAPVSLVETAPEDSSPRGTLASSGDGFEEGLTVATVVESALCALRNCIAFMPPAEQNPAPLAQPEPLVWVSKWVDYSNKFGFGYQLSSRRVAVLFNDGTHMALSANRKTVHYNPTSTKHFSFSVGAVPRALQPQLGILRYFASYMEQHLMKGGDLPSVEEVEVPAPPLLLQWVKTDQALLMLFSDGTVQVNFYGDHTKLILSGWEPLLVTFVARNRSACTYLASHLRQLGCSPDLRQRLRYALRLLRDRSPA
Aurora kinase B, sequence (Q96GD4 whole entry, the tested form may be a part): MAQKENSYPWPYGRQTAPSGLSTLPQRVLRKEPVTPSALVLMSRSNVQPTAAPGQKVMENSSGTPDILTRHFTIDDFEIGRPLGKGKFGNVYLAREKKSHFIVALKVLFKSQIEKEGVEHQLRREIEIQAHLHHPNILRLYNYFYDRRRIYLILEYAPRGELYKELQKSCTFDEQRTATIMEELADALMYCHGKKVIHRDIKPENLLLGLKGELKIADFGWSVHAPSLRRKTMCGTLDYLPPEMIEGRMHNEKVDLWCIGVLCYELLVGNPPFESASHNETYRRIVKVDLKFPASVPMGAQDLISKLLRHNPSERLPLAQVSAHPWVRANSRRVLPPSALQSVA
Serine/threonine-protein kinase PLK2, sequence (Q9NYY3 whole entry, the tested form may be a part): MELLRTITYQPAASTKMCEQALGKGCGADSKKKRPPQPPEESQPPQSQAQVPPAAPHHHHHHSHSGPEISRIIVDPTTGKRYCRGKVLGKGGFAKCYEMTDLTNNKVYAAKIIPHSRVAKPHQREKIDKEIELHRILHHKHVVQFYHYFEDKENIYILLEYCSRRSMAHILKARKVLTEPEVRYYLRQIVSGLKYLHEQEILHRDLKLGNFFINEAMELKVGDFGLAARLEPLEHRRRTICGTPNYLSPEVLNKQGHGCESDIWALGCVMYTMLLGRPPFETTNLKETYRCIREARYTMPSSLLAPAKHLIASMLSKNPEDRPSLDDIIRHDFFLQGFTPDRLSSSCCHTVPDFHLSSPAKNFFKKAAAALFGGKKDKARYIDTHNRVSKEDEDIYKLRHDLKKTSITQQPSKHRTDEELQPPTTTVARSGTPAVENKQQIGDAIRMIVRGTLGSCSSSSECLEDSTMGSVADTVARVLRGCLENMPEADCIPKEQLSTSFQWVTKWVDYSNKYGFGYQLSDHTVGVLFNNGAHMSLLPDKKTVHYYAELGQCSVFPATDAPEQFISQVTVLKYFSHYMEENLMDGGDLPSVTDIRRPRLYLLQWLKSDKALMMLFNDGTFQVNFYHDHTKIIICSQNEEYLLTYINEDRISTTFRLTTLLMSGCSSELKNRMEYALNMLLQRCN

As for `O=C(Nc1ccc2cc(C(=O)Nc3nccs3)ccc2c1)c1ccc(Cl)c(Cl)c1`, the Kd on Aurora kinase B came out at 78 nM; in series [3] it was 55 nM; in series [10], 272 nM; in series [16] it was 7110 nM; in series [18], 456 nM. Besides, in series [1], the half-life is 11.8 h. This compound also displayed a F in [2] of 65%. In addition, the concentration in series [4] peaked (Cmax) at 25100 ng/mL. Moreover, the Activity in the series on HCT-116 [5] worked out at 7.51%; in the series with HCT-116 [7] it was 41.1%; in the series with HCT-116 [8] it was 75%; in the series on HCT-116 [12], 10.06%. The IC50 with Calu-6 was found to be 5300 nM; in the series on HCT-116 [17], 400 nM; in the series with A549, 11600 nM. For the same compound, the inhibition result with HCT-116 [6] and in the series listed under Homo sapiens was “Active” throughout. In addition, in [9], the AUC worked out at 1260.761 µg·h/mL. Further, in series [11], the solubility came to 9.6 µg/mL (≈ 21.7 µM). The survival at 10 mg/kg with HCT-116 [13] turned out to be 80%. In addition, in series [14], the logD was found to be 4.8. For the same compound, in the series on HCT-116 [15], the MSD turned out to be 45 days.
